From ChEMBL document CHEMBL3112519, “Degrasyn-like symmetrical compounds: possible therapeutic agents for multiple myeloma (MM-I)” (Bioorg Med Chem, 2014)
Activity calls are given as the source filed them. No cut-off for these calls is given here.

Assays:
[1] = Cytotoxicity against human MM1S cells after 72 hrs by MTT assay; assay type: functional, cell-based; settings: MM1.S
In short: (§1)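 Cells were grown in RPMI 1640 with 10% heat-inactivated FBS and 2 mM glutamine. Non-adherent cells were seeded at 20,000 per well and adherent cells at 5,000. Compounds were serially diluted in medium from a final top concentration of 10 μM (DMSO ≤0.1%), with vehicle controls, and incubated at 37 °C for 72 h. MTT was added for 2 h, then SDS/DMF lysis (pH 4.7) for 6 h, and OD570 was read. IC50 was taken from the concentration range.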

[2] = Cytotoxicity against human MM1S cells at 10 uM after 72 hrs by MTT assay; assay type: functional; settings: MM1.S
In short: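 MM1.S cells were grown in RPMI 1640 with 10% heat-inactivated FBS and 2 mM glutamine and plated at 20,000 cells per well. They were exposed to a single 10 μM final concentration (DMSO ≤0.1%) or vehicle for 72 h at 37 °C. MTT was added for 2 h, followed by SDS/DMF lysis for 6 h and OD570 reading. Percent growth inhibition was calculated against vehicle.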

[3] = Cytotoxicity against human Mino cells after 72 hrs by MTT assay; assay type: functional, cell-based; in short: as §1
K562 = experiment: Cytotoxicity against human K562 cells after 72 hrs by MTT assay; assay type: functional, cell-based; settings: K562, 72 h; in short: as §1
A-375 = experiment: Cytotoxicity against human A375 cells after 72 hrs by MTT assay; assay type: functional, cell-based; settings: A-375, 72 h; in short: as §1
[4] = molecular target: T1, Ubiquitin carboxyl-terminal hydrolase 9X (Homo sapiens, UniProt Q93008); experiment: Inhibition of human recombinant N-terminal His6-Smt3-fusion-tagged Usp9x catalytic domain expressed in Escherichia coli using Ub-AMC as substrate incubated for 30 mins prior to substrate addition by fluorescence assay
T1 sequence (Q93008 whole entry, the tested form may be a part): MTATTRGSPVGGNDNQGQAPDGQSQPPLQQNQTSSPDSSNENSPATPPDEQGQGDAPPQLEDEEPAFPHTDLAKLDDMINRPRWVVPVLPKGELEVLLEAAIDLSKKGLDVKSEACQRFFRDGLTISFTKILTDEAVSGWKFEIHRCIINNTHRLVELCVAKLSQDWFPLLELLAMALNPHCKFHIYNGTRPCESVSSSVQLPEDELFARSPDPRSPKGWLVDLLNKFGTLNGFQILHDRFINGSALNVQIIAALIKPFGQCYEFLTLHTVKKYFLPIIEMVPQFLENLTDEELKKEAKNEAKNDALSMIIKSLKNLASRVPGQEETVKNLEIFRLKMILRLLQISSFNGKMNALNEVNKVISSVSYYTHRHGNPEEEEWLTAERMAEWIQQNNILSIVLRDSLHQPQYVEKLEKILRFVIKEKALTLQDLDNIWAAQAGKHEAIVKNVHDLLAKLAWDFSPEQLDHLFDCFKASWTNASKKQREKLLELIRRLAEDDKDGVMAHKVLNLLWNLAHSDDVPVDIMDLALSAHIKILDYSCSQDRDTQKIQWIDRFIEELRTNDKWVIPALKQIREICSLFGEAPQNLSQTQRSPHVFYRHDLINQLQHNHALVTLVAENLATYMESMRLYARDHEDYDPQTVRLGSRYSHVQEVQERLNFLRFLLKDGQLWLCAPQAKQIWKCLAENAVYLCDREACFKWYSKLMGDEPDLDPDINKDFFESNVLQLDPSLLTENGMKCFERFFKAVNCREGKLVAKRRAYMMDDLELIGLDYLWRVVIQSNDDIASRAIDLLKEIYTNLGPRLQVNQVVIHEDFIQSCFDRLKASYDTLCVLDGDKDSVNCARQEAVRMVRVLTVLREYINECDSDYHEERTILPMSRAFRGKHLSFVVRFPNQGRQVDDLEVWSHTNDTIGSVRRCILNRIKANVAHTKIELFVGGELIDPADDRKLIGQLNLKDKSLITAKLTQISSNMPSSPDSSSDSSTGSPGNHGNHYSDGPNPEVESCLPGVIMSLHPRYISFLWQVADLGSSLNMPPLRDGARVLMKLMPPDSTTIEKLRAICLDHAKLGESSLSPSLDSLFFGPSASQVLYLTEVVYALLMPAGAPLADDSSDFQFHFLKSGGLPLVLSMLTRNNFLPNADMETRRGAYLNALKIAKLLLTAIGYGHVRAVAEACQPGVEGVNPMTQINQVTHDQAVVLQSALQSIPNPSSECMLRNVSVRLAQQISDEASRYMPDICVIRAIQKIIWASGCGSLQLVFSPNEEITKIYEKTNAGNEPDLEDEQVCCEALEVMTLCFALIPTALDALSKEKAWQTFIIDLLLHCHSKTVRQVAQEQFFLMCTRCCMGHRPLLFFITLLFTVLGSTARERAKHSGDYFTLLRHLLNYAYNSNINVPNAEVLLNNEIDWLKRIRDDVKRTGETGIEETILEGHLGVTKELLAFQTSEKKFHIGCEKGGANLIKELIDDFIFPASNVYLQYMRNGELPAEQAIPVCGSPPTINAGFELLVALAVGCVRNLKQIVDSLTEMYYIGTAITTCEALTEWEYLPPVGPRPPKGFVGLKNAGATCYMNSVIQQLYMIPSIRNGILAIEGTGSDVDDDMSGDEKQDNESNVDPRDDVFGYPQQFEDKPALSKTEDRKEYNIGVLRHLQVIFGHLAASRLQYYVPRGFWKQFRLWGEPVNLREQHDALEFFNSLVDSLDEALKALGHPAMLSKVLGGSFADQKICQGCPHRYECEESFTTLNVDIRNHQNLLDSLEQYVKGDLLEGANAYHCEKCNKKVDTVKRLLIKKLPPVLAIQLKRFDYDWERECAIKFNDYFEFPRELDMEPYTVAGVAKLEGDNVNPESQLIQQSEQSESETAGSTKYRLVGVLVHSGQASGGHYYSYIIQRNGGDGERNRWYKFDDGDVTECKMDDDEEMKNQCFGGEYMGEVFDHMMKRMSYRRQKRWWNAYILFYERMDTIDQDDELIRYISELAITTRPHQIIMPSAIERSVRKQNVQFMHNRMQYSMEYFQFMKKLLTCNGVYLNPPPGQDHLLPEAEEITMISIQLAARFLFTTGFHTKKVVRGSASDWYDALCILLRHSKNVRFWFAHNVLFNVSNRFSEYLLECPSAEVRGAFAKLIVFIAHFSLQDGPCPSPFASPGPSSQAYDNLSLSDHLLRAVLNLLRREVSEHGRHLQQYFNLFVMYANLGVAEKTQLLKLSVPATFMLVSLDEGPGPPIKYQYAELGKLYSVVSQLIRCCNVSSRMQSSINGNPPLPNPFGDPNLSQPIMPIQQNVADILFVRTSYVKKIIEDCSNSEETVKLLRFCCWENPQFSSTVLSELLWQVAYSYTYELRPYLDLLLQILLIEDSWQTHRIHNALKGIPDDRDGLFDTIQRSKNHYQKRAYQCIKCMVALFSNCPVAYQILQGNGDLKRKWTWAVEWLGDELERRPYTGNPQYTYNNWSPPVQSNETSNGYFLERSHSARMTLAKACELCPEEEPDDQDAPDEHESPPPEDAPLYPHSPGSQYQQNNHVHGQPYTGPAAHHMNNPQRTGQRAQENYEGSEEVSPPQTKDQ

[5] = molecular target: T1, Ubiquitin carboxyl-terminal hydrolase 9X; experiment: Inhibition of Usp9x in human Z138 cells using HA-Ub vinyl-sulfone as substrate at 1.25 to 5 uM after 4 hrs by immunoblotting analysis; assay type: cell-based
Homo sapiens = species: Homo sapiens; experiment: Inhibition of human Bcr-Abl kinase at 10000 nM
[6] = molecular target: Tyrosine-protein kinase JAK2 (Homo sapiens) (UniProt O60674); experiment: Inhibition of human JAK2 kinase at 10000 nM
Sequence of Tyrosine-protein kinase JAK2 (Homo sapiens) (O60674 whole entry): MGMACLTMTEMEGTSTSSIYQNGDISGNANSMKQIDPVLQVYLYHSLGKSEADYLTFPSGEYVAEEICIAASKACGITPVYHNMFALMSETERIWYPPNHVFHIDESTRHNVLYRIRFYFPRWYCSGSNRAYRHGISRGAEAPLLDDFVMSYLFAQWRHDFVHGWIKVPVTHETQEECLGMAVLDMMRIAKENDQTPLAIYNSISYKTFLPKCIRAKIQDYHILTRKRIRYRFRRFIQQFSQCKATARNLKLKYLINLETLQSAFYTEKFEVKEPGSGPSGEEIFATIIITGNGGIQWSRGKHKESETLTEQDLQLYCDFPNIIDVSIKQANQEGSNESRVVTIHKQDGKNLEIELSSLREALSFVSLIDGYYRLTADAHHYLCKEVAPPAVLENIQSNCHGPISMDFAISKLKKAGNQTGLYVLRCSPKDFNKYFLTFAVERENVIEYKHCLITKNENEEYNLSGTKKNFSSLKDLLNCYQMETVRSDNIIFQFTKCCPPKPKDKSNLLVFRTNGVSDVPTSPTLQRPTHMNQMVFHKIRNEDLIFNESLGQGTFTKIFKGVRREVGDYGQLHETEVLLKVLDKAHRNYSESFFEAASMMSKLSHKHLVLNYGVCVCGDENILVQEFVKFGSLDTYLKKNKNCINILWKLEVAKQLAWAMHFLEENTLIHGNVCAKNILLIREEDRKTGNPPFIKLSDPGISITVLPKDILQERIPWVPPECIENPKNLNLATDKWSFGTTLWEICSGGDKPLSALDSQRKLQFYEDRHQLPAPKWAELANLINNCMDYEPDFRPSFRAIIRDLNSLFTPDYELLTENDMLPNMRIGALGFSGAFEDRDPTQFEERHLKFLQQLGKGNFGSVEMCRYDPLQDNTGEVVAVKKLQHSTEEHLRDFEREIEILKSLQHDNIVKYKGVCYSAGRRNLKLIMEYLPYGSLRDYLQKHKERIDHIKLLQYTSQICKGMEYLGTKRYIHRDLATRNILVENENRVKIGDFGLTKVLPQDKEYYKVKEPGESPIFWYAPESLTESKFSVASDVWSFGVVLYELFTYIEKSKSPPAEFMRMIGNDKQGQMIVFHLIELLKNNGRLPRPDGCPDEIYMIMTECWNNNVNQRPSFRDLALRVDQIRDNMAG

[7] = molecular target: Mast/stem cell growth factor receptor Kit (Homo sapiens) (UniProt P10721); experiment: Inhibition of human c-kit kinase at 10000 nM
Sequence of Mast/stem cell growth factor receptor Kit (Homo sapiens) (P10721 whole entry): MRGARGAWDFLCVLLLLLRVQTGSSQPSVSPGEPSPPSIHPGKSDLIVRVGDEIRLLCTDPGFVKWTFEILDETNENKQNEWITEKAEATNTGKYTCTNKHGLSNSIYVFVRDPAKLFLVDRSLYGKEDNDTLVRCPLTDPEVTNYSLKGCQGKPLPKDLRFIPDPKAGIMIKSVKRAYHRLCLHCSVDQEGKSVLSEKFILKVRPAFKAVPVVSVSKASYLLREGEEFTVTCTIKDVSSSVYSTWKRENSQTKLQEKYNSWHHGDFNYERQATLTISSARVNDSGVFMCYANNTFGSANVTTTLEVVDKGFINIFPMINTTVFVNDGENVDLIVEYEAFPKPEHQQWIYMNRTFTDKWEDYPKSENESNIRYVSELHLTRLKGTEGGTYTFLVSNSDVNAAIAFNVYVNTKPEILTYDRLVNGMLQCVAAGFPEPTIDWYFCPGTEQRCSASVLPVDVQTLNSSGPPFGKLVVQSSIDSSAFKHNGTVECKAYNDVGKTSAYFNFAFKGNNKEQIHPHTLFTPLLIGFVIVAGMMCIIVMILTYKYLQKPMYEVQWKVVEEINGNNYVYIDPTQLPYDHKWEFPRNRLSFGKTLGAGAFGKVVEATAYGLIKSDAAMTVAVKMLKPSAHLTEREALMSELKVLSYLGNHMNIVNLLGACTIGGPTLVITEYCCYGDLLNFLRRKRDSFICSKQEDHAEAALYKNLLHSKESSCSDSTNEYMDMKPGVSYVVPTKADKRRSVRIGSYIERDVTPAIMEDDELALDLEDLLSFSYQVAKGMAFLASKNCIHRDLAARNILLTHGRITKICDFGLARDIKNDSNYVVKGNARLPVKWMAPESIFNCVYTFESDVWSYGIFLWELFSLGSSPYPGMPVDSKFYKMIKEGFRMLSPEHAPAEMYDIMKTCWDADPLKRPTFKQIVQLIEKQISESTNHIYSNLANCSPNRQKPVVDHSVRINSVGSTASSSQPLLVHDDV

Row | SMILES | IC50 [1] [nM] | also measured
1 | N#C/C(=C/c1ccc(-c2cccs2)s1)C(=O)NCc1cccc(CNC(=O)/C(C#N)=C\c2ccc(-c3cccs3)s2)c1 | > 5000 | 
2 | CCCCCCOc1ccc(/C=C(/C#N)C(=O)NCc2cccc(CNC(=O)/C(C#N)=C\c3ccc(OCCCCCC)cc3)c2)cc1 | 5000 | 
3 | COc1ccc(/C=C(/C#N)C(=O)NCc2cccc(CNC(=O)/C(C#N)=C\c3ccc(OC)c(OC)c3)c2)cc1OC | 2000 | 
4 | CCC[C@H](NC(=O)/C(C#N)=C/c1cccc(/C=C(\C#N)C(=O)N[C@@H](CCC)c2ccccc2)c1)c1ccccc1 | 600 | 
5 | N#C/C(=C\C=C\c1ccc(O)c(O)c1)C(=O)NCc1cccc(CNC(=O)/C(C#N)=C/C=C/c2ccc(O)c(O)c2)c1 | > 5000 | 
6 | N#C/C(=C/c1cnc[nH]1)C(=O)NCc1cccc(CNC(=O)/C(C#N)=C\c2cnc[nH]2)c1 | > 5000 | 
7 | CCCCOc1ccc(/C=C(\C#N)C(=O)N[C@@H](C)c2ccccc2)cc1 |  | inhibition at 10 µM [2]: 31%
8 | COc1ccc([C@H](C)NC(=O)/C(C#N)=C/c2cccc(/C=C(\C#N)C(=O)N[C@@H](C)c3ccc(OC)cc3)c2)cc1 | 1000 | 
9 | CCC[C@H](NC(=O)/C(C#N)=C/c1cccc(/C=C(\C#N)C(=O)N[C@@H](CCC)c2ccccc2)n1)c1ccccc1 | 1200 | 
10 | N#C/C(=C/c1cc(-c2ccccc2)cs1)C(=O)NCc1cccc(CNC(=O)/C(C#N)=C\c2cc(-c3ccccc3)cs2)c1 | > 5000 | 
11 | C[C@H](NC(=O)/C(C#N)=C/c1ccc(C(F)(F)F)cc1)c1ccccc1 |  | inhibition at 10 µM [2]: 63%
12 | N#C/C(=C\c1cccc(/C=C(\C#N)C(=O)N[C@@H](Cc2ccccc2)c2ccccc2)c1)C(=O)N[C@@H](Cc1ccccc1)c1ccccc1 | 620 | 
13 | N#C/C(=C/c1cc(Cl)c(Cl)cn1)C(=O)NCc1cccc(CNC(=O)/C(C#N)=C\c2cc(Cl)c(Cl)cn2)c1 | 1250 | 
14 | COc1cccc(/C=C(/C#N)C(=O)NCc2cccc(CNC(=O)/C(C#N)=C\c3cccc(OC)n3)c2)n1 | > 5000 | 
15 | N#C/C(=C\c1cccc(/C=C(\C#N)C(=O)N[C@@H](CO)c2ccccc2)n1)C(=O)N[C@@H](CO)c1ccccc1 | > 2000 | 
16 | C[C@H](NC(=O)/C(C#N)=C/c1cc(/C=C(\C#N)C(=O)N[C@@H](C)c2ccccc2)cc(/C=C(\C#N)C(=O)N[C@@H](C)c2ccccc2)c1)c1ccccc1 | 700 | 
17 | N#C/C(=C/c1ccc(O)c(Br)c1)C(=O)NCc1cccc(CNC(=O)/C(C#N)=C\c2ccc(O)c(Br)c2)c1 | > 10000 | 
18 | C[C@H](NC(=O)/C(C#N)=C/c1cccc(/C=C(\C#N)C(=O)N[C@@H](C)c2ccccc2)n1)c1ccccc1 | 1280 | 
19 | N#C/C(=C/c1csc2ccccc12)C(=O)NCc1cccc(CNC(=O)/C(C#N)=C\c2csc3ccccc23)c1 | > 5000 | 
20 | N#C/C(=C\c1ccccc1)C(=O)N1CCC(C(c2ccccc2)c2ccccc2)CC1 |  | inhibition at 10 µM [2]: 14%

Row | SMILES | IC50 [1] [nM] | also measured
21 | COc1ccc(C(CC2CC2)NC(=O)/C(C#N)=C/c2cccc(/C=C(\C#N)C(=O)NC(CC3CC3)c3ccc(OC)cc3)c2)cc1 (racemic) | 1200 | 
22 | N#C/C(=C/c1ccc(N2CCCCC2)cc1)C(=O)NCc1cccc(CNC(=O)/C(C#N)=C\c2ccc(N3CCCCC3)cc2)c1 | > 5000 | 
23 | N#C/C(=C\c1ccc(/C=C(\C#N)C(=O)N[C@@H](CO)c2ccccc2)cc1)C(=O)N[C@@H](CO)c1ccccc1 | 2000 | 
24 | CC[C@H](NC(=O)/C(C#N)=C/c1cccc(/C=C(\C#N)C(=O)N[C@@H](CC)c2ccccc2)c1)c1ccccc1 | 800 | 
25 | COC(=O)c1ccc(/C=C(\C#N)C(=O)N[C@@H](C)c2ccccc2)cc1 |  | inhibition at 10 µM [2]: 67%
26 | C[C@H](NC(=O)/C(C#N)=C/c1cccc(/C=C(\C#N)C(=O)N[C@@H](C)c2ccccc2)c1)c1ccccc1 | 400 | inhibition at 10 µM [2]: 100%; IC50 [3]: 400 nM; IC50 (K562): 600 nM; IC50 (A-375): 800 nM
27 | CC(C)c1ccc(/C=C(\C#N)C(=O)NCc2ccc(Cl)cc2)cc1 |  | inhibition at 10 µM [2]: 21%
28 | C[C@H](NC(=O)/C(C#N)=C/c1cccnc1)c1ccccc1 |  | inhibition at 10 µM [2]: 44%
29 | C[C@H](NC(=O)/C(C#N)=C/c1cccs1)c1ccccc1 |  | inhibition at 10 µM [2]: 14%
30 | CCC[C@H](NC(=O)/C(C#N)=C/c1cccc(Br)n1)c1ccccc1 | 1200 | inhibition at 10 µM [2]: 97%; IC50 [4]: 5900 nM; inhibition [5]: Active; IC50 [3]: 800 nM; IC50 (K562): 2400 nM; IC50 (A-375): 1700 nM
31 | N#C/C(=C/c1ccc([N+](=O)[O-])c(O)c1)C(=O)NCc1cccc(CNC(=O)/C(C#N)=C\c2ccc([N+](=O)[O-])c(O)c2)c1 | 700 | 
32 | N#C/C(=C\c1cccc(/C=C(\C#N)C(=O)N[C@@H](CO)c2ccccc2)c1)C(=O)N[C@@H](CO)c1ccccc1 | > 2000 | 
33 | C[C@H](NC(=O)/C(C#N)=C/c1ccc(-c2ccccc2)cc1)c1ccccc1 |  | inhibition at 10 µM [2]: 49%
34 | N#C/C(=C/c1cccc(Br)n1)C(=O)NCc1cccc(CNC(=O)/C(C#N)=C\c2cccc(Br)n2)c1 | 240 | IC50 [3]: 200 nM; inhibition (Homo sapiens): inactive; IC50 (K562): 400 nM; inhibition [6]: inactive; IC50 (A-375): 600 nM; inhibition [7]: inactive
35 | N#C/C(=C/c1ccc2[nH]ccc2c1)C(=O)NCc1cccc(CNC(=O)/C(C#N)=C\c2ccc3[nH]ccc3c2)c1 | > 5000 | 
36 | C[C@H](NC(=O)/C(C#N)=C/c1ccc(/C=C(\C#N)C(=O)N[C@@H](C)c2ccccc2)cc1)c1ccccc1 | > 5000 | 
37 | C[C@H](NC(=O)/C(C#N)=C/c1ccc(/C=C(\C#N)C(=O)N[C@@H](C)c2ccccc2Cl)cc1)c1ccccc1Cl | > 5000 | 
38 | N#C/C(=C/c1c[nH]c2ccccc12)C(=O)NCc1cccc(CNC(=O)/C(C#N)=C\c2c[nH]c3ccccc23)c1 | > 5000 | 
39 | Cc1ccc(Cl)c(C=C(C#N)C(=O)NCc2cccc(CNC(=O)C(C#N)=Cc3c(Cl)ccc(C)c3F)c2)c1F | 600 | 
